ChEMBL document CHEMBL3608285, “Citrifelins A and B, Citrinin Adducts with a Tetracyclic Framework from Cocultures of Marine-Derived Isolates of Penicillium citrinum and Beauveria felina” (2015)
Converted amounts (≈) assume the structure as drawn. The source made the active and inactive calls. The rule behind the calls is not given here. Numbered stars: 1 amine (or outer) side, 2 acyl side, 3 side chain; on linkers, the order of the positions; unused ones are H or OH. Square brackets hold non-standard residues; d marks the D form. Peptide text beside a SMILES is read from it. X1 = C[C@H]1CCN([*:1])[C@@H]1C(=O)[*:2]; dLac(3-vinyl) = C=CC[C@@H](O)C(=O)O; NMeF = CN[C@@H](Cc1ccccc1)C(=O)O; Hica(2S) = CC(C)C[C@H](O)C(=O)O; NMeV = CN[C@H](C(=O)O)C(C)C; NMeA = CN[C@@H](C)C(=O)O; βAla = NCCC(=O)O

How the values were obtained:
[1] = system: Aeromonas hydrophila; assay: Antimicrobial activity against Aeromonas hydrophila by well diffusion method; assay type: functional, organism-based
Method in brief: (§1)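 Agar well diffusion assay against the bacterial test strain; chloromycetin run alongside as positive control. Method follows a cited earlier protocol.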

[2] = system: Vibrio harveyi; assay: Antimicrobial activity against Vibrio harveyi by well diffusion method; assay type: functional, organism-based; method in brief: as §1
[3] = system: Vibrio anguillarum; assay: Antimicrobial activity against Vibrio anguillarum by well diffusion method; assay type: functional, organism-based; method in brief: as §1
[4] = system: Edwardsiella tarda; assay: Antimicrobial activity against Edwardsiella tarda by well diffusion method; assay type: functional, organism-based; method in brief: as §1
[5] = system: Vibrio parahaemolyticus; assay: Antimicrobial activity against Vibrio parahaemolyticus by well diffusion method; assay type: functional, organism-based; method in brief: as §1
[6] = system: Vibrio alginolyticus; assay: Antimicrobial activity against Vibrio alginolyticus by well diffusion method; assay type: functional; method in brief: as §1
[7] = system: Escherichia coli; assay: Antimicrobial activity against Escherichia coli by well diffusion method; assay type: functional
[8] = system: Staphylococcus aureus; assay: Antimicrobial activity against Staphylococcus aureus by well diffusion method; assay type: functional

| Compound | MIC [1] | MIC [2] | MIC [3] | MIC [4] | MIC [6] | MIC [7] [µg/mL] | MIC [8] [µg/mL] | MIC [5] |
| --- | --- | --- | --- | --- | --- | --- | --- | --- |
| Cc1c(O)c(C(=O)O)c(O)c2c1[C@H](C)[C@@H](C)OC2=O | inactive | inactive | inactive | inactive | inactive |  |  | inactive |
| C=CC[C@H]1OC(=O)CCNC(=O)[C@H](C)N(C)C(=O)[C@H](C(C)C)N(C)C(=O)[C@H]([C@@H](C)CC)NC(=O)[C@@H]2CCCN2C1=O (cyclo([dLac(3-vinyl)]PI[NMeV][NMeA][βAla])) | inactive | inactive | inactive | inactive | inactive |  |  | inactive |
| CC(C)C[C@@H]1OC(=O)CCNC(=O)[C@H](Cc2ccccc2)N(C)C(=O)[C@H](C(C)C)N(C)C(=O)[C@H](Cc2ccccc2)NC(=O)[C@@H]2CCCN2C1=O (cyclo(F[NMeV][NMeF][βAla][Hica(2S)]P)) | inactive | inactive | inactive | inactive | inactive |  |  | inactive |
| C=CC[C@H]1OC(=O)CCNC(=O)[C@H](C)N(C)C(=O)[C@H](C(C)C)N(C)C(=O)[C@H]([C@@H](C)CC)NC(=O)[C@@H]2[C@@H](C)CCN2C1=O (cyclo(I[NMeV][NMeA][βAla][dLac(3-vinyl)][X1])) | inactive | inactive | inactive | inactive | inactive |  |  | inactive |

Further lines, with some results ahead:

| MIC [1] | MIC [2] | MIC [3] | MIC [4] | MIC [6] | MIC [7] [µg/mL] | MIC [8] [µg/mL] | Compound | MIC [5] |
| --- | --- | --- | --- | --- | --- | --- | --- | --- |
| inactive | inactive | inactive | inactive | inactive |  |  | CC(C)C[C@@H]1OC(=O)CCNC(=O)[C@H](Cc2ccccc2)N(C)C(=O)[C@H](C(C)C)N(C)C(=O)[C@H](Cc2ccccc2)NC(=O)[C@@H]2[C@@H](C)CCN2C1=O (cyclo(F[NMeV][NMeF][βAla][Hica(2S)][X1])) | inactive |
| inactive | inactive | inactive | inactive | 8 µg/mL (≈ 36 µM) |  |  | Cc1c(O)cc(O)c2c1[C@H](C)[C@@H](C)OC2=O | inactive |
| inactive | inactive | inactive | inactive | 16 µg/mL (≈ 49 µM) | 8 (≈ 24.5 µM) | 8 (≈ 24.5 µM) | Cc1c(O)cc2c3c1[C@H](C)[C@@H](C)O[C@@H]3C[C@H](c1ccc(O)cc1)O2 | inactive |
| inactive | inactive | inactive | inactive | 16 µg/mL (≈ 44.9 µM) | 2 (≈ 5.61 µM) | 4 (≈ 11.2 µM) | COc1cc([C@H]2C[C@H]3O[C@H](C)[C@@H](C)c4c(C)c(O)cc(c43)O2)ccc1O | inactive |
| inactive | inactive | inactive | inactive | inactive |  |  | Cc1c2c(c3oc4cc(=O)c(C)c5c-4c(c3c1O)O[C@H](C)[C@H]5C)O[C@H](C)[C@H]2C | inactive |
